Data as given in ChEMBL document CHEMBL1153191, “Triazole oxytocin antagonists: Identification of an aryloxyazetidine replacement for a biaryl substituent” (Bioorg Med Chem Lett, 2010).
In brackets after ≈: the same amount, converted by molar mass.

Experiments:
Oxytocin receptor = biological target: T1, Oxytocin receptor (Homo sapiens, UniProt P30559); assay: Antagonist activity at human cloned oxytocin receptor by cell based beta lactamase assay; format: functional
T1 sequence (P30559 whole entry): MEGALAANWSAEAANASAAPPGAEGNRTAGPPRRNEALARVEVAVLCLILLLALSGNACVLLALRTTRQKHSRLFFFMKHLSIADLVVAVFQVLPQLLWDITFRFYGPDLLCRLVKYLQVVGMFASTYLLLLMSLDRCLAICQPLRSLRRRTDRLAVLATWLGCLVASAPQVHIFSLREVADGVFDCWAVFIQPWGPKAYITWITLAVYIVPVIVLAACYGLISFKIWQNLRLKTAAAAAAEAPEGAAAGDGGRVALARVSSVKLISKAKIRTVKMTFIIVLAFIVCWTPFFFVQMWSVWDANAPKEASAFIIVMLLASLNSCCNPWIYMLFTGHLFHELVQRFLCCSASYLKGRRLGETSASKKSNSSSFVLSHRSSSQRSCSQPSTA

Vasopressin V1a receptor = Vasopressin V1a receptor (Homo sapiens, UniProt P37288); assay: Antagonist activity at human cloned vasopressin V1a receptor by cell based beta lactamase assay; format: functional
Vasopressin V1a receptor, sequence (P37288 whole entry): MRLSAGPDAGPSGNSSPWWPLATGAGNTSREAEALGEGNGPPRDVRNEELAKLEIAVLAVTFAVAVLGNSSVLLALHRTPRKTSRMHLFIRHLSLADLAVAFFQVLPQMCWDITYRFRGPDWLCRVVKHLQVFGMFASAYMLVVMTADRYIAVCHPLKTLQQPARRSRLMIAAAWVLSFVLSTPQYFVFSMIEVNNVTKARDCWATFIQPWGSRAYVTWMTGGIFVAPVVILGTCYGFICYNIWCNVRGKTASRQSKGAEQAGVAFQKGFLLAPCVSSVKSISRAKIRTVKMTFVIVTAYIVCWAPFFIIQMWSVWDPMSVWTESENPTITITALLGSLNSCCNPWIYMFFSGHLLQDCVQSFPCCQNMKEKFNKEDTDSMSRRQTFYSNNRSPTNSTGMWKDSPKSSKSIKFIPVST

Vasopressin V2 receptor = Vasopressin V2 receptor (Homo sapiens, UniProt P30518); assay: Antagonist activity at human cloned vasopressin V2 receptor by cell based beta lactamase assay; format: functional
Vasopressin V2 receptor, sequence (P30518 whole entry): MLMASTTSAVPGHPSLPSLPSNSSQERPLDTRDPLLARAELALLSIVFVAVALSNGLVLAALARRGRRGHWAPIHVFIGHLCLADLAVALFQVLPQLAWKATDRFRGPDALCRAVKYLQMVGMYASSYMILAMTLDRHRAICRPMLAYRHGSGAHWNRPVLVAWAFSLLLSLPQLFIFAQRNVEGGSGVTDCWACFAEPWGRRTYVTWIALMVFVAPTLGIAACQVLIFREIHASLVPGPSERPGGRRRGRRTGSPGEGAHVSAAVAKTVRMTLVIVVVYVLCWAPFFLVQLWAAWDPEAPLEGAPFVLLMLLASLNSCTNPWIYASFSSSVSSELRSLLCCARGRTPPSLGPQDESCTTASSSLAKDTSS

Liver microsomes = assay: Intrinsic clearance in human liver microsomes; format: ADME, Microsome
Rattus norvegicus [1] = assay: Volume of distribution in rat at 0.5 mg/kg, po; format: ADME, organism-based; design: dose 0.5 mg/kg, route oral; conditions: in vivo
[2] = Aqueous solubility at pH 7.5; format: physicochemical; conditions: buffer
Outline: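 Aqueous solubility was measured on fully crystalline material at pH 7.5.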

[3] = Clearance in rat at 2 mg/kg, po; format: ADME, organism-based; design: dose 2 mg/kg, route oral; conditions: in vivo
Outline: (§1)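 Pharmacokinetic parameters from oral dosing of a suspension of fully crystalline material, at 2 mg/Kg in rat and 0.2 mg/Kg in dog.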

[4] = Half life in rat at 2 mg/kg, po; format: ADME, organism-based; design: dose 2 mg/kg, route oral; conditions: in vivo; outline: as §1
Rattus norvegicus [5] = assay: Volume of distribution in rat at 2 mg/kg, po; format: ADME, organism-based; design: dose 2 mg/kg, route oral; conditions: in vivo; outline: as §1
[6] = Oral bioavailability in rat at 2 mg/kg; format: ADME, organism-based; conditions: in vivo
Outline: (§2)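 Oral bioavailability from oral dosing of a suspension of fully crystalline material, at 2 mg/Kg in rat and 0.2 mg/Kg in dog, calculated by comparison with iv pharmacokinetic data.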

[7] = Clearance in dog at 0.2 mg/kg, po; format: ADME, organism-based, Canis lupus familiaris; design: dose 0.2 mg/kg, route oral; conditions: in vivo; outline: as §1
[8] = Half life in dog at 0.2 mg/kg, po; format: ADME, organism-based, Canis lupus familiaris; design: dose 0.2 mg/kg, route oral; conditions: in vivo; outline: as §1
Canis familiaris = assay: Volume of distribution in dog at 0.2 mg/kg, po; format: ADME, organism-based, Canis lupus familiaris; design: dose 0.2 mg/kg, route oral; conditions: in vivo; outline: as §1
[9] = Oral bioavailability in dog at 0.2 mg/kg, po; format: ADME, organism-based, Canis lupus familiaris; conditions: in vivo; outline: as §2
Substance-P receptor = Substance-P receptor (Homo sapiens, UniProt P25103); assay: Binding affinity to NK1 receptor
Substance-P receptor, sequence (P25103 whole entry): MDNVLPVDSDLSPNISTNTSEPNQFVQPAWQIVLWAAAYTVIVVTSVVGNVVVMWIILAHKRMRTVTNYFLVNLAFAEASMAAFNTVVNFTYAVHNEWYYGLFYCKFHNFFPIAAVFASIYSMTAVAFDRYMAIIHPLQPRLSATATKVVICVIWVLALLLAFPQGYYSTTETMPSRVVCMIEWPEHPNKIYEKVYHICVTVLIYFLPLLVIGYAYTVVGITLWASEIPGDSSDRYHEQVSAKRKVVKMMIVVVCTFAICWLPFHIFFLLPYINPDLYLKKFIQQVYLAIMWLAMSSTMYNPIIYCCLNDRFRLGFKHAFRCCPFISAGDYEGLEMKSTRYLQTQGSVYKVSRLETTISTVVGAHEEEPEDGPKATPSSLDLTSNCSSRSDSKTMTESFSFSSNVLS

[10] = biological target: Kappa-type opioid receptor (Homo sapiens, UniProt P41145); assay: Binding affinity to kappa opioid receptor
Kappa-type opioid receptor, sequence (P41145 whole entry): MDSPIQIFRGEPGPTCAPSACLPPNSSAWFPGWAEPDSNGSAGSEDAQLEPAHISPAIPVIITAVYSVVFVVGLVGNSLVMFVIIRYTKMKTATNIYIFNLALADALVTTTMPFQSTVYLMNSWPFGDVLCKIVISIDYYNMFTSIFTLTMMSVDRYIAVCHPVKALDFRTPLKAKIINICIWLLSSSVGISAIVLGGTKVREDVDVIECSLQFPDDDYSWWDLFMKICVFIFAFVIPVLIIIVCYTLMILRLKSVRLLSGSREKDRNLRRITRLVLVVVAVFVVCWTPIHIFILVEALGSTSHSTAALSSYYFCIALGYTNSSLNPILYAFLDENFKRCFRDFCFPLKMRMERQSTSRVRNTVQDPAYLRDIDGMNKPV

[11] = biological target: Growth hormone secretagogue receptor type 1 (Homo sapiens, UniProt Q92847); assay: Binding affinity to ghrelin receptor
Growth hormone secretagogue receptor type 1, sequence (Q92847 whole entry): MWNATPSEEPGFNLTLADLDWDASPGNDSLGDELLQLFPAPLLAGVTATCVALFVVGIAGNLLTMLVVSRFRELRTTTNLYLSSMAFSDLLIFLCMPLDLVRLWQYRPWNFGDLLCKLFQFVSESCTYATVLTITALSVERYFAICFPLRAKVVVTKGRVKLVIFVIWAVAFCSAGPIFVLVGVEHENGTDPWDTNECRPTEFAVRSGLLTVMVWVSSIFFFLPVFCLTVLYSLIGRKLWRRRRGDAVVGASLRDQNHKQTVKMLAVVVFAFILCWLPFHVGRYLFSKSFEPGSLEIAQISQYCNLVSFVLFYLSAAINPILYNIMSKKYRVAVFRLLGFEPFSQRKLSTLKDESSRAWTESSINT

Compound	Ki (Oxytocin receptor)	Ki (Vasopressin V1a receptor)	Ki (Vasopressin V2 receptor)	clearance (Liver microsomes)	other results
COc1ccc(-n2c(C)nnc2N2CC(Oc3ccccc3)C2)cn1	304 nM	> 10000 nM	> 10000 nM	< 7 µL/min/mg	
COc1ccc(-n2c(C)nnc2N2CCC(Oc3ccc(F)cc3C)CC2)cn1		111 nM	> 10000 nM	23 µL/min/mg	
COc1ccc(-n2c(C)nnc2N2CC[C@@H](Oc3ccccc3)C2)cn1	170 nM	1840 nM	> 10000 nM		
COc1ccc(-n2c(C)nnc2N2CCC(Oc3ccccc3)CC2)cn1	114 nM	127 nM	> 10000 nM		
COCc1nnc(N2CCC(Oc3ccccc3C)CC2)n1-c1ccc(OC)nc1	2.2 nM	24.4 nM	> 10000 nM		
COc1ccc(-n2c(C)nnc2N2CCC(Oc3ccccc3C)CC2)cn1	5.4 nM	21.6 nM	> 10000 nM		
COCc1nnc(N2CC(Oc3ccc(F)cc3C)C2)n1-c1ccc(OC)nc1	18.4 nM	719 nM	1190 nM		
COc1ccc(-n2c(C)nnc2N2CCC(Oc3cc(F)cc(F)c3C)CC2)cn1	0.4 nM	175 nM	> 10000 nM		
COc1ccc(-n2c(C)nnc2-c2cnc(-c3ccc(F)cc3C)cn2)cn1			> 10000 nM		Vd (Rattus norvegicus [1]): 4.4 L/kg
COCc1nnc(N2CC[C@@H](Oc3ccccc3C)C2)n1-c1ccc(OC)nc1	28.5 nM	255 nM	> 10000 nM		
COCc1nnc(N2CC(Oc3ccc(F)cc3Cl)C2)n1-c1ccc(OC)nc1	9.5 nM	1120 nM	> 10000 nM	10 µL/min/mg	solubility [2]: 59 µg/mL (≈ 141 µM); CL/F [3]: 36 mL/min/kg; half-life [4]: 0.9 h; Vd (Rattus norvegicus [5]): 2.5 L/kg; bioavailability [6]: 62%; CL/F [7]: 8 mL/min/kg; half-life [8]: 1.9 h; Vd (Canis familiaris): 1.3 L/kg; bioavailability [9]: 81%; Ki (Substance-P receptor): 6500 nM; Ki [10]: 3000 nM; Ki [11]: 4400 nM
COc1ccc(-n2c(C)nnc2N2CC[C@@H](Oc3ccccc3C)C2)cn1	35.9 nM	734 nM	> 10000 nM	32 µL/min/mg	
COc1ccc(-n2c(C)nnc2N2CCC(Oc3cccc(F)c3C)CC2)cn1	2.6 nM		> 10000 nM	24 µL/min/mg	
COc1ccc(-n2c(C)nnc2N2CC(Oc3ccccc3Cl)C2)cn1	55.1 nM	1940 nM	> 10000 nM		
COc1ccc(-n2c(C)nnc2N2CC(Oc3ccc(F)cc3Cl)C2)cn1	28.4 nM	2430 nM	> 10000 nM	22 µL/min/mg	

The next lines start with results.

Ki (Oxytocin receptor)	Ki (Vasopressin V1a receptor)	Ki (Vasopressin V2 receptor)	clearance (Liver microsomes)	Compound	other results
31.8 nM	941 nM	> 10000 nM	95 µL/min/mg	COc1ccc(-n2c(C)nnc2N2CC[C@@H](Oc3ccc(F)cc3C)C2)cn1	
5.8 nM	1000 nM	> 10000 nM	107 µL/min/mg	COCc1nnc(N2CC[C@@H](Oc3cc(F)cc(F)c3C)C2)n1-c1ccc(OC)nc1	
17.9 nM	586 nM	> 10000 nM	> 440 µL/min/mg	COCc1nnc(N2CC[C@@H](Oc3ccc(F)cc3C)C2)n1-c1ccc(OC)nc1	
207 nM	522 nM	> 10000 nM		COCc1nnc(N2CC[C@H](Oc3ccccc3C)C2)n1-c1ccc(OC)nc1	
40 nM	1680 nM	2770 nM		COc1ccc(-n2c(C)nnc2N2CC(Oc3cc(F)ccc3C)C2)cn1	
32.5 nM	1340 nM	> 10000 nM	21 µL/min/mg	COCc1nnc(N2CC(Oc3ccccc3Cl)C2)n1-c1ccc(OC)nc1	
17.5 nM	608 nM	> 10000 nM		COc1ccc(-n2c(C)nnc2N2CC(Oc3ccc(F)cc3C)C2)cn1	
